Screens deposited in PubChem by several laboratories.
Sampled rows, rich in hits. Any-hit rate of the full collection: about 1.7%.
PP1 counter: PP1-alpha (human) inhibition in PP5 counter-screen | P62136 | inhibition, % at 6.7 µM | purified PP1alpha, OMFP fluorescence | AID 2235 | hit rate 0.9% among 320,000;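 active = inhibition above the mean inhibition of all tested compounds plus 3 SD, computed separately for each screening campaign, cut at about 15% in these data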
HTR2A ag: activates the mouse 5-HT2A serotonin receptor; P35363; CHO-K1 mHTR2A beta-arrestin complementation, luminescence; percent of 30 µM serotonin response; activation, % at 7.6 µM; hit rate 0.66% among 360,000; AID 624169;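 active = activation above a run cutoff, the mean activation of all tested compounds plus 3 SD, cut at about 14% in these data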;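 also: 0% = plate median of compound wells and 100% = 30 µM serotonin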
Target sequence (P35363 whole entry, looked up): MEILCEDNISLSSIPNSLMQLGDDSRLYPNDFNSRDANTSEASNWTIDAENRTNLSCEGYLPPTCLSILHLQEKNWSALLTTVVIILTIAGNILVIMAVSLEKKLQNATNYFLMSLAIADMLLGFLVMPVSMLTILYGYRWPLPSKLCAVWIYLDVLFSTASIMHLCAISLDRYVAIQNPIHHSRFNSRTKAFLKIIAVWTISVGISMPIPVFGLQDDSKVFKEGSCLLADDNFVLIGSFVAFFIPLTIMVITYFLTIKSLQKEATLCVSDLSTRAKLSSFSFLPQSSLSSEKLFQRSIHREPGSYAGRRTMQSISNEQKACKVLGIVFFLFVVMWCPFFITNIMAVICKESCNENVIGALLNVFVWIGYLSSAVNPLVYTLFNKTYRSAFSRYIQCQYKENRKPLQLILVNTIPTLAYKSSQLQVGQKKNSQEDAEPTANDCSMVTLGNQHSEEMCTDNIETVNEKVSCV
PP5 inh: PP5 (human) phosphatase inhibition. P53041. purified PP5c, OMFP substrate fluorescence. inhibition, % at 6.7 µM. hit rate 0.18% among 320,000;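 active = inhibition above the campaign's mean inhibition across all tested compounds plus 3 SD, cut at about 9.5% in these data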;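 also: 0% = DMSO only and 100% = 100 µM cantharidin control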
GASC-1 inh: human JMJD2C demethylase inhibition; Q9H3R0; GST-JMJD2C(1-420) H3K9me3 demethylation, DELFIA europium; inhibition, % at 2.35 µM; hit rate 0.069% among 330,000; AID 2099;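 active = more than half of a compound's replicate wells show inhibition beyond 50%, single wells judged on their own value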;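 also: signal counts dimethyl H3K9 product captured on neutravidin plate; 0% = median of DMSO wells and 100% = 0.3 times that DMSO median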
T cell HTS: T cell immune modulation candidate. 2C CD8+ T cell-vesicle binding, flow cytometry; active compounds read low. response (vesicle binding), % at 7 µM. hit rate 0.068% among 330,000. AID 2052;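 active = response, share of CD8 T cells binding vesicles, and their 90th percentile fluorescence all below set limits, cut at about 80% in these data, passing the limit was not always enough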;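 also: values below 100% mean blocked vesicle binding to the CD8+ T cells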
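Material: murine 2C transgenic CD8+ T lymphocytes / Also added: QL9-peptide-loaded Drosophila micro-vesicles bearing Ld, ICAM-1 and B7-1 / Schedule: binding step 1.5 h, 37 °C, antibody labelling 20 min, ice / Signal: flow cytometry, PE anti-B7-1 (FL2) versus Alexa647 anti-CD8 (FL8), PFA-fixed / Evaluation: percent CD8+ FL2 mean versus row control / Benchmarks: naked versus QL9-loaded vesicles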
MOR ag counter: activates human mu opioid receptor in HTR2A counterscreen; activation, % at 9.3 µM; hit rate 5.3% among 2,300; shares compounds with HTR2A ag; AID 624380; U2OS OPRM1 beta-arrestin PathHunter, luminescence; DMSO 0%, DAMGO 9.3 µM 100%;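 active = mean activation above the mean of DMSO-only wells plus 3 SD, cut at about 0.5% in these data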
m5-HT2A ag conf: confirmation of mouse HTR2A serotonin receptor agonists. shares compounds with HTR2A ag. CHO-K1 PathHunter beta-arrestin recruitment, luminescence; DMSO 0%, 30 µM serotonin 100%. activation, % at 7.6 µM. hit rate 19% among 2,300;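 active = mean activation across triplicates above the hit threshold derived in the original primary screen, cut at about 15% in these data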
* = called active by the depositor.

NCCc1ccc(O)c(O)c1 was read as PP1 counter -4, HTR2A ag 42*, PP5 inh 2, GASC-1 inh -18, T cell HTS 533, MOR ag counter 0 and m5-HT2A ag conf 140*.
`CC(c1ccccc1F)n1cc(C(=O)NCCCn2ccnc2)nn1` (configuration not stated) gave PP1 counter -3, HTR2A ag -1, PP5 inh 4, GASC-1 inh -5 and T cell HTS 170.
Screening O=C(O)c1ccc(S(=O)(=O)N2CCC3(CC2)CC(=O)c2ccccc2O3)cc1 returned PP1 counter -3, HTR2A ag 19*, PP5 inh 1, GASC-1 inh 151, T cell HTS 166, MOR ag counter 0 and m5-HT2A ag conf 2.
`COC(=O)c1c(NC(=O)COC(=O)c2ccccn2)sc(C)c1C` gave PP1 counter -4, HTR2A ag -7, PP5 inh 2, GASC-1 inh -6 and T cell HTS 360.
For O=C(NCc1ccccc1)c1cccc(S(=O)(=O)N2CCOCC2)c1 the results were PP1 counter 1, HTR2A ag -5, PP5 inh -2, GASC-1 inh 13 and T cell HTS 80.
Screening O=C(CCc1nnc2ccc(NCc3ccc(F)cc3)nn12)NC1CCCC1 returned PP1 counter 0, HTR2A ag -1, PP5 inh -1, GASC-1 inh -3 and T cell HTS 162.
Screening Cc1cccc(NC(=O)NC2CCCc3ccccc32)c1 (configuration not stated) returned PP1 counter -2, HTR2A ag -4, PP5 inh 3, GASC-1 inh 15 and T cell HTS 221.
COC(=O)C(C)Sc1nnc(Cc2cc(=O)[nH]c(=O)[nH]2)n1-c1cc(C)ccc1C (configuration not stated) was read as PP1 counter -4, HTR2A ag 31*, PP5 inh 1, GASC-1 inh -7, T cell HTS 364, MOR ag counter 0 and m5-HT2A ag conf -3.
`OCCN1CCN(c2ncnc3scc(-c4ccc(F)cc4)c23)CC1` gave HTR2A ag 16*, GASC-1 inh 8, T cell HTS 128, MOR ag counter 0 and m5-HT2A ag conf 5.
O=C(NC1CC1)C1CCN(C2CCN(C(=O)c3c(F)cccc3Cl)CC2)CC1 was read as PP1 counter -5, HTR2A ag -9, PP5 inh -3, GASC-1 inh -5 and T cell HTS 261.
Cc1c(NS(=O)(=O)c2cc(NC(=O)CCN3CCCC(C)C3)ccc2Cl)c(=O)n(-c2ccccc2)n1C (configuration not stated) was read as PP1 counter -3, HTR2A ag 0, PP5 inh 0, GASC-1 inh -6 and T cell HTS 260.
Screening CO[C@@H]1CN(C)C(=O)c2ccc(NC(=O)C3CCC3)cc2OC[C@H](C)N(CC2CCCCC2)C[C@H]1C returned HTR2A ag 21*, MOR ag counter 0 and m5-HT2A ag conf -2.
For Cc1cc(C)n(-c2ncnc3ccccc23)n1 the results were PP1 counter -1, HTR2A ag 0, PP5 inh -3, GASC-1 inh 2 and T cell HTS 613.
For Cc1cc(C(=O)NC2CCCc3c2cnn3-c2cccc(C)c2C)n(C)n1 (configuration not stated) the results were PP1 counter -1, HTR2A ag 2, PP5 inh 2, GASC-1 inh 2 and T cell HTS 204.
Screening COc1ccccc1CNC(=O)COC(=O)c1ccc2c(=O)n3c(nc2c1)CCCCC3 returned PP1 counter -3, HTR2A ag 18*, PP5 inh 2, GASC-1 inh 8, T cell HTS 260, MOR ag counter -1 and m5-HT2A ag conf 0.
Screening C=CC(C)(C)c1c2occc2c(O)c2ccc(=O)oc12 returned HTR2A ag -1 and T cell HTS inactive.
Screening CN1CCN(c2nc(-c3ccccc3)ncc2S(=O)(=O)c2ccccc2)CC1 returned PP1 counter -3, HTR2A ag 38*, PP5 inh 0, GASC-1 inh -12, T cell HTS 237, MOR ag counter 0 and m5-HT2A ag conf 29*.
